Measurements taken from ChEMBL document CHEMBL4257460, “Synthesis and antifungal activity of novel oxazolidin-2-one-linked 1,2,3-triazole derivatives” (2017).
Converted amounts (≈) assume the structure as drawn.

What was measured:
Assay type in all cases: functional
Cyberlindnera jadinii = experiment: Antifungal activity against Candida utilis ATCC 9226 by M27-A3 guideline based method; settings: Williopsis jadinii
Procedure, shortened: (§1)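 Broth microdilution per CLSI (M38-A for filamentous fungi, M27-A3 for yeasts), in MOPS-buffered RPMI-1640 medium. Itraconazole served as the reference antifungal. The MIC was read as the endpoint and expressed in µg/mL.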

Rhizopus arrhizus = experiment: Antifungal activity against Rhizopus oryzae ATCC 10329by M38-A guideline based method; procedure, shortened: as §1
Nakaseomyces glabratus = experiment: Antifungal activity against Candida glabrata ATCC 34138 by M27-A3 guideline based method; procedure, shortened: as §1
Candida tropicalis = experiment: Antifungal activity against Candida tropicalis ATCC 13803 by M27-A3 guideline based method; procedure, shortened: as §1
Aspergillus fumigatus = experiment: Antifungal activity against Aspergillus fumigatus ATCC 16907 by M38-A guideline based method; procedure, shortened: as §1
[1] = test system: Cutaneotrichosporon cutaneum; experiment: Antifungal activity against Trichosporon cutaneum ATCC 28592 by M38-A guideline based method; procedure, shortened: as §1
Pichia kudriavzevii = experiment: Antifungal activity against Candida krusei ATCC 14243 by M27-A3 guideline based method; procedure, shortened: as §1
Candida parapsilosis = experiment: Antifungal activity against Candida parapsilosis ATCC 22019 by M27-A3 guideline based method; settings: Lodderomyces parapsilosis; procedure, shortened: as §1
Candida albicans = experiment: Antifungal activity against Candida albicans ATCC 10231 by M27-A3 guideline based method; procedure, shortened: as §1
Mucor hiemalis = experiment: Antifungal activity against Mucor hiemalis ATCC 8690 by M38-A guideline based method; procedure, shortened: as §1

Structure (SMILES)	MIC (Cyberlindnera jadinii)	MIC (Rhizopus arrhizus)	MIC (Nakaseomyces glabratus)	MIC (Candida tropicalis)	MIC (Aspergillus fumigatus)	MIC [1]	MIC (Pichia kudriavzevii)	MIC (Candida parapsilosis)	MIC (Candida albicans)	MIC (Mucor hiemalis)
O=C(c1ccccc1)c1nnn(CCn2c(-c3ccccc3)c(-c3ccccc3)oc2=O)c1-c1ccccc1	8 µg/mL (≈ 15.6 µM)	16 µg/mL (≈ 31.2 µM)	2 µg/mL (≈ 3.9 µM)	8 µg/mL (≈ 15.6 µM)	16 µg/mL (≈ 31.2 µM)	8 µg/mL (≈ 15.6 µM)	8 µg/mL (≈ 15.6 µM)	8 µg/mL (≈ 15.6 µM)	8 µg/mL (≈ 15.6 µM)	16 µg/mL (≈ 31.2 µM)
Cc1ccc(S(=O)(=O)c2nnn(CCn3c(-c4ccccc4)c(-c4ccccc4)oc3=O)c2-c2ccc(Cl)cc2)cc1	8 µg/mL (≈ 13.4 µM)	16 µg/mL (≈ 26.8 µM)	4 µg/mL (≈ 6.7 µM)	8 µg/mL (≈ 13.4 µM)	4 µg/mL (≈ 6.7 µM)	8 µg/mL (≈ 13.4 µM)	8 µg/mL (≈ 13.4 µM)	8 µg/mL (≈ 13.4 µM)	8 µg/mL (≈ 13.4 µM)	16 µg/mL (≈ 26.8 µM)
Cc1ccc(S(=O)(=O)c2nnn(CCn3c(-c4ccccc4)c(-c4ccccc4)oc3=O)c2-c2ccc([N+](=O)[O-])cc2)cc1	4 µg/mL (≈ 6.58 µM)	16 µg/mL (≈ 26.3 µM)	4 µg/mL (≈ 6.58 µM)	8 µg/mL (≈ 13.2 µM)	2 µg/mL (≈ 3.29 µM)	8 µg/mL (≈ 13.2 µM)	0.25 µg/mL (≈ 0.411 µM)	8 µg/mL (≈ 13.2 µM)	4 µg/mL (≈ 6.58 µM)	16 µg/mL (≈ 26.3 µM)
Cc1ccc(S(=O)(=O)c2nnn(CCn3c(-c4ccccc4)c(-c4ccccc4)oc3=O)c2-c2ccccc2)cc1	8 µg/mL (≈ 14.2 µM)	16 µg/mL (≈ 28.4 µM)	1 µg/mL (≈ 1.78 µM)	8 µg/mL (≈ 14.2 µM)	2 µg/mL (≈ 3.55 µM)	8 µg/mL (≈ 14.2 µM)	0.5 µg/mL (≈ 0.889 µM)	8 µg/mL (≈ 14.2 µM)	8 µg/mL (≈ 14.2 µM)	4 µg/mL (≈ 7.11 µM)
CC(=O)c1nnn(CCn2c(-c3ccccc3)c(-c3ccccc3)oc2=O)c1C	8 µg/mL (≈ 20.6 µM)	8 µg/mL (≈ 20.6 µM)	2 µg/mL (≈ 5.15 µM)	8 µg/mL (≈ 20.6 µM)	16 µg/mL (≈ 41.2 µM)	8 µg/mL (≈ 20.6 µM)	8 µg/mL (≈ 20.6 µM)	4 µg/mL (≈ 10.3 µM)	8 µg/mL (≈ 20.6 µM)	16 µg/mL (≈ 41.2 µM)
N#Cc1nnn(CCn2c(-c3ccccc3)c(-c3ccccc3)oc2=O)c1-c1ccccc1	8 µg/mL (≈ 18.5 µM)	16 µg/mL (≈ 36.9 µM)	0.12 µg/mL (≈ 0.277 µM)	8 µg/mL (≈ 18.5 µM)	16 µg/mL (≈ 36.9 µM)	8 µg/mL (≈ 18.5 µM)	0.5 µg/mL (≈ 1.15 µM)	8 µg/mL (≈ 18.5 µM)	8 µg/mL (≈ 18.5 µM)	2 µg/mL (≈ 4.61 µM)
Cc1ccc(S(=O)(=O)c2nnn(CCn3c(-c4ccccc4)c(-c4ccccc4)oc3=O)c2-c2ccc(Cl)s2)cc1	8 µg/mL (≈ 13.3 µM)	16 µg/mL (≈ 26.5 µM)	2 µg/mL (≈ 3.32 µM)	8 µg/mL (≈ 13.3 µM)	16 µg/mL (≈ 26.5 µM)	8 µg/mL (≈ 13.3 µM)	2 µg/mL (≈ 3.32 µM)	4 µg/mL (≈ 6.63 µM)	8 µg/mL (≈ 13.3 µM)	16 µg/mL (≈ 26.5 µM)
Cc1ccc(S(=O)(=O)c2nnn(CCn3c(-c4ccccc4)c(-c4ccccc4)oc3=O)c2-c2cccs2)cc1	8 µg/mL (≈ 14.1 µM)	16 µg/mL (≈ 28.1 µM)	1 µg/mL (≈ 1.76 µM)	8 µg/mL (≈ 14.1 µM)	8 µg/mL (≈ 14.1 µM)	8 µg/mL (≈ 14.1 µM)	8 µg/mL (≈ 14.1 µM)	8 µg/mL (≈ 14.1 µM)	8 µg/mL (≈ 14.1 µM)	16 µg/mL (≈ 28.1 µM)
Cc1ccc(-c2c(S(=O)(=O)c3ccc(C)cc3)nnn2CCn2c(-c3ccccc3)c(-c3ccccc3)oc2=O)cc1	4 µg/mL (≈ 6.94 µM)	16 µg/mL (≈ 27.7 µM)	2 µg/mL (≈ 3.47 µM)	8 µg/mL (≈ 13.9 µM)	8 µg/mL (≈ 13.9 µM)	8 µg/mL (≈ 13.9 µM)	8 µg/mL (≈ 13.9 µM)	0.25 µg/mL (≈ 0.434 µM)	1 µg/mL (≈ 1.73 µM)	16 µg/mL (≈ 27.7 µM)
Cc1ccc(S(=O)(=O)c2nnn(CCn3c(-c4ccccc4)c(-c4ccccc4)oc3=O)c2-c2cccc([N+](=O)[O-])c2)cc1	8 µg/mL (≈ 13.2 µM)	16 µg/mL (≈ 26.3 µM)	0.12 µg/mL (≈ 0.197 µM)	8 µg/mL (≈ 13.2 µM)	16 µg/mL (≈ 26.3 µM)	2 µg/mL (≈ 3.29 µM)	8 µg/mL (≈ 13.2 µM)	0.5 µg/mL (≈ 0.823 µM)	8 µg/mL (≈ 13.2 µM)	16 µg/mL (≈ 26.3 µM)
CCC(C)n1ncn(-c2ccc(N3CCN(c4ccc(OCC5COC(Cn6cncn6)(c6ccc(Cl)cc6Cl)O5)cc4)CC3)cc2)c1=O (stereo not given) [ITRACONAZOLE]	0.25 µg/mL (≈ 0.354 µM)	1 µg/mL (≈ 1.42 µM)	1 µg/mL (≈ 1.42 µM)	0.06 µg/mL (≈ 0.085 µM)	1 µg/mL (≈ 1.42 µM)	8 µg/mL (≈ 11.3 µM)	0.25 µg/mL (≈ 0.354 µM)	0.06 µg/mL (≈ 0.085 µM)	0.03 µg/mL (≈ 0.0425 µM)	4 µg/mL (≈ 5.67 µM)
